The test system of assay [1] is Mycobacterium tuberculosis. The experiment in a line: Antimicrobial activity against wild-type Mycobacterium bovis BCG by microplate Alamar blue assay. Format: functional. Particulars: variant bovis BCG. The method, boiled down: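 Whole-cell M. bovis BCG (Institut Pasteur) MABA; mutants carried IS1096::Km insertions. Growth was in Middlebrook 7H9 with 0.2% glycerol, 0.05% Tween 80 and 10% OADC. Final drug ranges: ampicillin 62.5–2,000 μg/ml, vancomycin 1.25–40 μg/ml, streptomycin 0.25–8 μg/ml, chloramphenicol 4–128 μg/ml, tetracycline 0.5–16 μg/ml. MIC was the lowest concentration cutting viability ≥90%, read by fluorescence (ex 530/em 590 nm, room temperature).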
On the technique in general: The colour change of resazurin is a common sign of viable cells or microbes.

For assay [2], the system named is Mycobacterium tuberculosis. The experiment in a line: Resistance factor, ratio of MIC for Mycobacterium bovis BCG ML1034 to MIC for wild-type Mycobacterium bovis BCG. Type of assay: functional, variant bovis BCG. The method, boiled down: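 Resistance factor is the MABA MIC for BCG mutant ML1034 divided by the MIC for wild-type BCG. Both MICs were taken as ≥90% viability reduction, read by fluorescence (ex 530/em 590 nm).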

In brackets after ≈: the same amount, converted by molar mass.

For `CN(C)[C@@H]1C(O)=C(C(N)=O)C(=O)[C@@]2(O)C(O)=C3C(=O)c4c(O)cccc4[C@@](C)(O)[C@H]3C[C@@H]12` [TETRACYCLINE], in assay [1], the MIC was found to be 2 µg/mL (≈ 4.5 µM). In addition, in assay [2], the Ratio is above 8.
The like results for `CC1(C)S[C@@H]2[C@H](NC(=O)[C@H](N)c3ccccc3)C(=O)N2[C@H]1C(=O)O` [AMPICILLIN] were, in that order, 62.5 µg/mL (≈ 179 µM) and 32.
In the case of `O=C(N[C@H](CO)[C@H](O)c1ccc([N+](=O)[O-])cc1)C(Cl)Cl` [CHLORAMPHENICOL], the MIC in assay [1] amounted to 8 µg/mL (≈ 24.8 µM). Moreover, in assay [2], the Ratio was determined as 64.
In the case of `CN[C@@H]1[C@H](O[C@H]2[C@H](O[C@H]3[C@H](O)[C@@H](O)[C@H](N=C(N)N)[C@@H](O)[C@@H]3N=C(N)N)O[C@@H](C)[C@]2(O)C=O)O[C@@H](CO)[C@H](O)[C@H]1O` [STREPTOMYCIN], it took 0.5 µg/mL (≈ 0.86 µM) to inhibit growth in assay [1] (MIC). In assay [2], the Ratio is listed as 32.
The like results for `CN[C@H](CC(C)C)C(=O)N[C@H]1C(=O)N[C@@H](CC(N)=O)C(=O)N[C@H]2C(=O)N[C@H]3C(=O)N[C@H](C(=O)N[C@H](C(=O)O)c4cc(O)cc(O)c4-c4cc3ccc4O)[C@H](O)c3ccc(c(Cl)c3)Oc3cc2cc(c3O[C@@H]2O[C@H](CO)[C@@H](O)[C@H](O)[C@H]2O[C@H]2C[C@](C)(N)[C@H](O)[C@H](C)O2)Oc2ccc(cc2Cl)[C@H]1O` [VANCOMYCIN] were, in that order, 5 µg/mL (≈ 3.45 µM) and 4.

What is called MIC is the lowest concentration found to suppress growth. Read a high MIC as a need for much substance.

(Values after ChEMBL document CHEMBL1275448, “Identification of a novel multidrug efflux pump of Mycobacterium tuberculosis” (2008).)
